Key:
[1] = system: Swiss mice; test: Formalin plantar test with; type: in vivo, mouse; details: for Effect on analgesic effects of methanandamide in formalin test: 30 min before intraplantar formalin with mAEA 50 μg
Method in brief: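 Swiss mice were pretreated i.p. with vehicle, test compound (20 mg-kg−1) or CB1 antagonist (2 mg-kg−1). Intraplantar formalin followed 30 min later, with or without co-injected (R)-methanandamide (50 μg). Nociception was scored in the first phase (0–15 min) and second phase (15–45 min). n = 8–13. Analysis was repeated-measures ANOVA with Bonferroni tests. Error bars are SEM.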

[2] = Drug levels in plasma and tissues after systemic administration; type: in vivo, mouse
[3] = target: CB1 receptors (Rattus norvegicus, UniProt P20272); test: GTPγS binding in rat cerebellar membrane preparations; type: biochemical; details: absence of WIN55,212-2; 100 nM–10 μM; data not shown
[4] = system: ob/ob mice; test: Food intake and body-weight gain in ob/ob mice, daily treatment for 2 weeks; type: in vivo, mouse; details: 20 mg-kg−1 i.p. once daily for 2 weeks
Method in brief: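 Genetically obese ob/ob mice received test compound (20 mg-kg−1, i.p.) or vehicle once daily for 2 weeks. Food intake was recorded, and body weight was expressed as % change from day 0. n = 8 per group. Analysis was 2-way repeated-measures ANOVA with Bonferroni post hoc test. Error bars are SEM.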

[5] = system: Swiss mice; test: Food intake over 24 h in Swiss mice; type: in vivo, mouse; details: 30 min before dark onset; for Effect on total food consumption: 20 mg-kg−1 i.p.
Method in brief: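 Male Swiss mice were dosed i.p. with test compound (5 or 20 mg-kg−1) or vehicle 30 min before dark onset. Cumulative food intake was monitored for 24 h. n = 12 per group. Data were analysed by 2-way repeated-measures ANOVA with Bonferroni post hoc test. Error bars are SEM.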

[6] = system: mice; test: WIN55,212-2-induced catalepsy, ring catalepsy test; type: in vivo, mouse; details: for Effect on WIN55,212-2-induced catalepsy: 30 min prior to WIN55,212-2 5 mg-kg−1
Method in brief: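 Mice were pretreated i.p. with vehicle, test compound (20 mg-kg−1) or CB1 antagonist (5 mg-kg−1). After 30 min they received vehicle or WIN55,212-2 (5 mg-kg−1, i.p.). Cataleptic behaviour was scored 30 min after the WIN55,212-2 injection. n = 6. Analysis was ANOVA with Bonferroni post hoc tests. Error bars are SEM.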

[7] = system: mice; test: Motor activity in mice; type: in vivo, mouse; details: 20 mg-kg−1 i.p.; data not shown
[8] = system: Swiss mice; test: WIN55,212-2-induced hypothermia; type: in vivo, mouse
Method in brief: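 Swiss mice received a first i.p. injection of vehicle, test compound (20 mg-kg−1) or CB1 antagonist (2 mg-kg−1). A second injection of WIN55,212-2 (3 mg-kg−1, i.p.) followed 30 min later. Body temperature was read 30 min after WIN55,212-2. n = 5. Analysis was ANOVA with Bonferroni post hoc tests. Error bars are SEM.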

[9] = system: mouse CB2 receptors; test: cAMP accumulation in Hek-293 cells stably expressing mouse CB2 receptors; type: cell-based; details: isoproterenol 10 μM alone; basal 18 ± 2.4; n = 4

Chain of CB1 receptors (P20272 whole entry): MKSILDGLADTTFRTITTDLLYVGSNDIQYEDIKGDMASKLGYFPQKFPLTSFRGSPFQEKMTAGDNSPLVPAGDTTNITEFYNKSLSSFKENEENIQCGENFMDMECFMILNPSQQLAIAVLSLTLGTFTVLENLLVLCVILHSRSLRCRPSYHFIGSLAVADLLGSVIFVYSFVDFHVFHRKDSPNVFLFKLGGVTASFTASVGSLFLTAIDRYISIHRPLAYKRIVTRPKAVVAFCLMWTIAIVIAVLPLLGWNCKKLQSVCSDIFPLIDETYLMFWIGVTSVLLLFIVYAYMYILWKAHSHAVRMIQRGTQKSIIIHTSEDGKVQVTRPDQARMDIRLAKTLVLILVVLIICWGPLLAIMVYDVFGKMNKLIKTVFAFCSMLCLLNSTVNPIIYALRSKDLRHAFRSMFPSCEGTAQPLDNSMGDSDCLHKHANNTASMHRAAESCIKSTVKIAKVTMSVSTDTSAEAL

SMILES: CCCCC/C=C\C/C=C\C/C=C\C/C=C\CCCC(=O)N[C@H](C)CO [(R)-methanandamide]
- Effect on nocifensive behavior in the formalin plantar test ([1]; mAEA 50 μg co-injected with formalin): inhibits

SMILES: Cc1c(C(=O)c2ccccc2)c(N)c(-c2ccccc2)n1Cc1ccc(Cl)cc1 [URB447, [4-amino-1-(4-chlorobenzyl)-2-methyl-5-phenyl-1H-pyrrol-3-yl](phenyl)methanone]
- Liver Cmax ([2]; 20 mg-kg−1 i.p.): 4.3 ± 0.7 nmol/g
- Time of maximal tissue levels in liver ([2]; 20 mg-kg−1 i.p.): 15 min
- Time of maximal tissue levels in white adipose fat ([2]; 20 mg-kg−1 i.p.): 15 min
- Cmax ([2]; mouse, plasma, ip, 20 mg): 596 ± 117 nM
- Tmax ([2]; mouse, plasma, ip, 20 mg): 30 min
- Effect on analgesic effects of methanandamide in formalin test ([1]; 20 mg-kg−1 i.p.): completely blocked
- Inhibition of basal GTPγS binding [3]: failed to inhibit
- Amount of food consumed throughout the treatment period [4]: significant reduction
- Body-weight gain [4]: significant attenuation
- Effect on food intake ([5]; 5 mg-kg−1 i.p.): no effect
- Effect on total food consumption [5]: drastically reduced
- Effect on WIN55,212-2-induced catalepsy ([6]; 20 mg-kg−1 i.p.): unaffected
- Effect on motor activity [7]: did not alter

SMILES: Cc1c(C(=O)c2cccc3ccccc23)c2cccc3c2n1[C@H](CN1CCOCC1)CO3 [WIN55,212-2]
- Body temperature effect ([8]; 3 mg-kg−1 i.p., 30 min after administration): maximal hypothermia
- Time spent cataleptic in the ring catalepsy test ([6]; 5 mg-kg−1, scored 30 min later): significant increase

SMILES: CC(C)NCC(O)c1ccc(O)c(O)c1 (stereo not drawn) [isoproterenol]
- cAMP levels [9]: 56.2 ± 6 pmol/well

SMILES: Cc1c(C(=O)NN2CCCCC2)nn(-c2ccc(Cl)cc2Cl)c1-c1ccc(Cl)cc1 [rimonabant]
- Effect on WIN55,212-2-induced hypothermia ([8]; 2 mg-kg−1 i.p., 30 min pretreatment, WIN55,212-2 3 mg-kg−1 i.p.): attenuated
- Effect on analgesic effects of methanandamide in formalin test ([1]; 2 mg-kg−1 i.p.): completely blocked
- Effect on total food consumption [5]: mimicked
- Effect on WIN55,212-2-induced catalepsy ([6]; 5 mg-kg−1 i.p.): reversed
